Assay [1] has as its target T1, Integrin alpha-IIb/beta-3 (Homo sapiens, UniProt P05106+P08514). In words: Inhibition of platelet aggregation by change in light transmittance at 300 uM. The format is functional. The method, boiled down:
(§1)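 Human gel-filtered platelets at 2 × 10^8/mL were mixed with 0.1 mg/mL human fibrinogen, 1 mM CaCl2 and compound, then aggregated with 10 µM ADP. Light transmittance was compared between control and treated samples.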

For assay [2], the target named is T2, Integrin alpha-V/beta-3 (Homo sapiens, UniProt P05106+P06756). In words: Inhibition of human umbilical vein endothelial cell adhesion to fibrinogen. The format is functional, cell-based.
T2 sequence (P05106 27-788 limits assumed): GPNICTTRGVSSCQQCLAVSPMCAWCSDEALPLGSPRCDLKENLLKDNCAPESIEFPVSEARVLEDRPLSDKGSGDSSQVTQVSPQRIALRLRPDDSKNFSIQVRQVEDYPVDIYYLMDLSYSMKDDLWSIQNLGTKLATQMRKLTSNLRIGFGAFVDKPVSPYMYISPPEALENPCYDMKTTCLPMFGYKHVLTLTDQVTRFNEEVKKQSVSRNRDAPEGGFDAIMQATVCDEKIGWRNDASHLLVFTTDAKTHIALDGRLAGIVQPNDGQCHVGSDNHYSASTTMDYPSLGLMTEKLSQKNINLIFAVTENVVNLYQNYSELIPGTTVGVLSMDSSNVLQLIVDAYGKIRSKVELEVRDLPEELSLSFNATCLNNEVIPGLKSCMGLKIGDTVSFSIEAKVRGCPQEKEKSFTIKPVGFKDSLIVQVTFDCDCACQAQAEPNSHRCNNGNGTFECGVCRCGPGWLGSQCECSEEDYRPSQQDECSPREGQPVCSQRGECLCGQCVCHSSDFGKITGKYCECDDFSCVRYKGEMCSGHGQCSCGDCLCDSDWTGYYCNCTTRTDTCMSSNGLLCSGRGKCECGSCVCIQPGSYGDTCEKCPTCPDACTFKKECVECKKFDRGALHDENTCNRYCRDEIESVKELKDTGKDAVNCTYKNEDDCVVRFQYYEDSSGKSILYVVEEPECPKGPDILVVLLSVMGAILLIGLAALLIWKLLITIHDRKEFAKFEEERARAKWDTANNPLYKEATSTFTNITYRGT
T2 sequence (P06756 31-889 limits assumed): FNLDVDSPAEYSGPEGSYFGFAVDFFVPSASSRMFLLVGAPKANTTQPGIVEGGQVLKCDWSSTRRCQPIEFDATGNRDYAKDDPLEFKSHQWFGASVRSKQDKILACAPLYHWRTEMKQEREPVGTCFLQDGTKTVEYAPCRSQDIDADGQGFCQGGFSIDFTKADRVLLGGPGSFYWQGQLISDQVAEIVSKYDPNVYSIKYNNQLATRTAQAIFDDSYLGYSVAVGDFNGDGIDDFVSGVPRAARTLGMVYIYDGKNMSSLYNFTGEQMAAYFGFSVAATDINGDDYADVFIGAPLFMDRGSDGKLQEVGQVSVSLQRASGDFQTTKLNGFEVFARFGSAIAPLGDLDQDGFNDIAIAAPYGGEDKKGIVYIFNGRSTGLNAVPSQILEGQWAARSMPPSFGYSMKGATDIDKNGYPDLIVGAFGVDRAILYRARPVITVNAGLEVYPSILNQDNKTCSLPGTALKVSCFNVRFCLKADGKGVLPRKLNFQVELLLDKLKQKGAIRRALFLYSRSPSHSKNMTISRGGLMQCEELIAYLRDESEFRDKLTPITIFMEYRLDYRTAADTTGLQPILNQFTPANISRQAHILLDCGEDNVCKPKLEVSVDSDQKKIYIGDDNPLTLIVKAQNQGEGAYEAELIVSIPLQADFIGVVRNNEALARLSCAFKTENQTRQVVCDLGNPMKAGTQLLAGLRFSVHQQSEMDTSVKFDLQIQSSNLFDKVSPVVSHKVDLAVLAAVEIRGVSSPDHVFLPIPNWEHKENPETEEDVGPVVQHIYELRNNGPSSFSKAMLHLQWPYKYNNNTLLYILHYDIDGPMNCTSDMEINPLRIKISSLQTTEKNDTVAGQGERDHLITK
T2 sequence (P06756 891-1048 limits assumed): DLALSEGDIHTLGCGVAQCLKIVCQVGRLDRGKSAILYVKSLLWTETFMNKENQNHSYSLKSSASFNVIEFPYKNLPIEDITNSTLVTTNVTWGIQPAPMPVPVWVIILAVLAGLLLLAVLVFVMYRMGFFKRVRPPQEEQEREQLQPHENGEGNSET
The target in assay [3] is T2, Integrin alpha-V/beta-3. In words: Inhibition of human umbilical vein endothelial cell adhesion to vitronectin. The class given is functional, cell-based.
Assay [4] concerns the target T1, Integrin alpha-IIb/beta-3. In words: Inhibition of platelet aggregation as the concentration necessary to inhibit the change in light. The format is functional. The method, boiled down: as §1
Target sequence in this assay (P05106 27-788 limits assumed): as the sequence (P05106 27-788 limits assumed) above
Target sequence in this assay (P08514 32-887 limits assumed): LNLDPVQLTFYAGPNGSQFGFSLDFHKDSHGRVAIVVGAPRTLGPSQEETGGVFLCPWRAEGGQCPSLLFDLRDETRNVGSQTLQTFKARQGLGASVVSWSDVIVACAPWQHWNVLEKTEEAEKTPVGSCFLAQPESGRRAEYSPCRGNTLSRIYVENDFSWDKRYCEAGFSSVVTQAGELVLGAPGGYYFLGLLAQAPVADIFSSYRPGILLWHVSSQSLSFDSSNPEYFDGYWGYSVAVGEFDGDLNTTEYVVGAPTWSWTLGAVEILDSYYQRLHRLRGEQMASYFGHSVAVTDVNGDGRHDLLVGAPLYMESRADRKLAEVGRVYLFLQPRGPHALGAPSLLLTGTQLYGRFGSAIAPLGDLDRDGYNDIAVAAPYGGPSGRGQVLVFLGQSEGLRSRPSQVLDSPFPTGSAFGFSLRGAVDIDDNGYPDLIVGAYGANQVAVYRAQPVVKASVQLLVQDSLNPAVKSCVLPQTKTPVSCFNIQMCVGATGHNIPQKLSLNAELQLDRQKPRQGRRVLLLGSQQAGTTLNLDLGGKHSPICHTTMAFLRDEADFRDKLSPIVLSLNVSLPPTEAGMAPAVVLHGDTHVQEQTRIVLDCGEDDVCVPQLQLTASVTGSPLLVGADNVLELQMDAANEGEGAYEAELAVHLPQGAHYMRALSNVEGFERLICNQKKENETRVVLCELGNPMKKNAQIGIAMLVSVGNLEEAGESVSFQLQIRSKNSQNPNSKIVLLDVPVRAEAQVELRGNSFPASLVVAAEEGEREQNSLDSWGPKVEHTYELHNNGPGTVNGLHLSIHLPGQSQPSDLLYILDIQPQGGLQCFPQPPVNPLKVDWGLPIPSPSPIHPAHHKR
Target sequence in this assay (P08514 891-1039 limits assumed): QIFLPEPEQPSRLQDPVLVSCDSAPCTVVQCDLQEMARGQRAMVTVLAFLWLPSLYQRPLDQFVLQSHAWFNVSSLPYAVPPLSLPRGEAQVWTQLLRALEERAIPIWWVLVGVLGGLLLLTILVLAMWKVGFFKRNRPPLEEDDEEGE
The target of another assay is Integrin alpha-5/beta-1 (Homo sapiens, UniProt P05556+P08648). In words: (§2) Inhibition of human umbilical vein endothelial cell adhesion to fibronectin. The format is functional, cell-based.
Sequence of Integrin alpha-5/beta-1 (P05556 21-798 limits assumed): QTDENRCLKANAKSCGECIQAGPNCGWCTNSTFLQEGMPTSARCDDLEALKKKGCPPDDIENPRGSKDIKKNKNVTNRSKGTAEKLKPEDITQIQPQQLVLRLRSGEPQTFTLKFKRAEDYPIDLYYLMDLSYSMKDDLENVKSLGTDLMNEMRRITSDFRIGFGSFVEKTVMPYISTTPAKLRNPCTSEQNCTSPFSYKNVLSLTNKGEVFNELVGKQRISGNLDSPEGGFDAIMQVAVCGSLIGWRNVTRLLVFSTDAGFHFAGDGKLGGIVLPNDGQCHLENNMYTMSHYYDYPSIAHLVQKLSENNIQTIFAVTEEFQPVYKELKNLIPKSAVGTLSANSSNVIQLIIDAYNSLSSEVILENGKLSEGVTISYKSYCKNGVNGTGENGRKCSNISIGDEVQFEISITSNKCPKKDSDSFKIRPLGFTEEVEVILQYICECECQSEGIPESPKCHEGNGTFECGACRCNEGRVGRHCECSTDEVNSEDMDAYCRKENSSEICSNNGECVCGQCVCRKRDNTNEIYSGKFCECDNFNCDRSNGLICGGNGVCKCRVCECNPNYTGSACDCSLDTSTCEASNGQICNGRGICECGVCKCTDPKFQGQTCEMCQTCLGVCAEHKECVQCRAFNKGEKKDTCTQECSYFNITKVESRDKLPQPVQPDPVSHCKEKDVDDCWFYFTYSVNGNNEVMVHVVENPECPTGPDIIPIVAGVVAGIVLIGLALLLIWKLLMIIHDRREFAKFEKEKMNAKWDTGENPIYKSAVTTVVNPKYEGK
Sequence of Integrin alpha-5/beta-1 (P08648 42-894 limits assumed): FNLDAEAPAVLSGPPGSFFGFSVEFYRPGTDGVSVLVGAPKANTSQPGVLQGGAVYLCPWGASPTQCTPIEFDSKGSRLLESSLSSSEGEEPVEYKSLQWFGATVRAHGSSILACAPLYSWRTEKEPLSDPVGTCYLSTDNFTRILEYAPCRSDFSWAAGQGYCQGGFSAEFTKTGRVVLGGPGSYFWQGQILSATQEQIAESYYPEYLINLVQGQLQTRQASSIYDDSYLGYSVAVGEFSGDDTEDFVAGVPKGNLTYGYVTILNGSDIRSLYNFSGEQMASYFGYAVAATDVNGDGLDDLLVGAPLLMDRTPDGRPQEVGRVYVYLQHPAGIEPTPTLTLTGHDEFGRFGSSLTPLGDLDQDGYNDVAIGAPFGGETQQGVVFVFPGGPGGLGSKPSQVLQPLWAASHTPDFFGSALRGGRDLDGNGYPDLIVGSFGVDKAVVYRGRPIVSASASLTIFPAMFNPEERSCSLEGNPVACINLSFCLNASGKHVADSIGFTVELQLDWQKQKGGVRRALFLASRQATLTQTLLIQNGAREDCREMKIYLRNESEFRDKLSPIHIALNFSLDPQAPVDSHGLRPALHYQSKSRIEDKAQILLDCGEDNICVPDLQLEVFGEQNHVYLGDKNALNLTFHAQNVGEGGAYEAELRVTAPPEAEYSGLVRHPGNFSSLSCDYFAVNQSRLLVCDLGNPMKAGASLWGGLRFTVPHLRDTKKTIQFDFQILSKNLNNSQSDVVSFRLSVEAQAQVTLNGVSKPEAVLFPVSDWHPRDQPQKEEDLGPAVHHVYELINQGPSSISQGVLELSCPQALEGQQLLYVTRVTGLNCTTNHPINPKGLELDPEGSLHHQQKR
Sequence of Integrin alpha-5/beta-1 (P08648 895-1049 limits assumed): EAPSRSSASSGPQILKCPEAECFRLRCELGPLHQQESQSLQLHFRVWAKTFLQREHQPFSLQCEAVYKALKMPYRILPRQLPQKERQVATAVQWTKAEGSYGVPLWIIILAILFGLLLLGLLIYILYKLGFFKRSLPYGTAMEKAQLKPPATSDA
Assay [5] is described as follows: as §2. The class given is functional, cell-based.

Each structure is given as a SMILES string. Peptide text beside a SMILES is read from it. Some results are limits rather than exact numbers.

The term inhibition denotes how much of the control response was suppressed. A lower inhibition goes with little suppression. As to `NCCCCCCOc1ccc(CCC(=O)O)cc1`, the inhibition in assay [1] was 12%.

What is called IC50 is the concentration that gives 50% inhibition. Read a low IC50 as greater potency. Take `CCCCS(=O)(=O)N[C@@H](Cc1ccc(OCCCCCCN)cc1)C(=O)O`: the half-maximal inhibitory concentration (IC50) against Integrin alpha-V/beta-3 [2] is 330 µM; at Integrin alpha-V/beta-3 [3], 150 µM; in assay [4], 0.78 µM; at Integrin alpha-5/beta-1 it was > 500 µM.

In assay [4], `CCCCCC(=O)N[C@@H](Cc1ccc(OCCCCC2CCNCC2)cc1)C(=O)O` displayed an IC50 of 0.035 µM.

On to `CCCCS(=O)(=O)N[C@@H](Cc1ccc(OCCCCC2CCNCC2)cc1)C(=O)O` [TIROFIBAN], for which half-maximal inhibition against Integrin alpha-V/beta-3 [3] (IC50) required 62 µM.

Take `NCCCCCCCOc1ccc(C[C@H](NC(=O)OCc2ccccc2)C(=O)O)cc1`: the concentration for half-maximal inhibition (IC50) was 315 µM against Integrin alpha-V/beta-3 [2], 147 µM against Integrin alpha-V/beta-3 [3] and > 450 µM on Integrin alpha-5/beta-1.

In assay [4], `NCCCCCCOc1ccc(C[C@H](NC(=O)CCc2ccccc2)C(=O)O)cc1` registered an IC50 of 8 µM.

In assay [4], `O=C(O)[C@H](Cc1ccc(OCCCCC2CCNCC2)cc1)NS(=O)(=O)Cc1ccccc1` came in with an IC50 of 0.018 µM.

Consider `O=C(N[C@@H](Cc1ccc(OCCCCC2CCNCC2)cc1)C(=O)O)OCc1ccccc1`, for which the concentration for half-maximal inhibition (IC50) was found to be 158 µM against Integrin alpha-V/beta-3 [2], 56 µM against Integrin alpha-V/beta-3 [3], 0.26 µM in assay [4] and 300 µM in assay [5].

As to `NCCCCCCOc1ccc(C[C@H](NC(=O)OCc2ccccc2)C(=O)O)cc1`, in assay [4], half-maximal inhibition (IC50) was put at 26 µM.

With `CC(C)(C)NCC(O)COc1ccc(C[C@H](NC(=O)OCc2ccccc2)C(=O)O)cc1` (stereo partly drawn), the concentration for half-maximal inhibition (IC50) (on Integrin alpha-V/beta-3 [2]; against Integrin alpha-V/beta-3 [3]; in assay [5]) was > 300 µM in each case.

Consider `NC(N)=NCCC[C@H](N)C(=O)NCC(=O)N[C@@H](CC(=O)O)C(=O)N[C@@H](Cc1c[nH]c2ccccc12)C(=O)O` (H-RGDW-OH), for which the IC50 was 34 µM at Integrin alpha-V/beta-3 [2], 14 µM against Integrin alpha-V/beta-3 [3] and 27 µM against Integrin alpha-5/beta-1.
